Results on 1 compound are retold here after ChEMBL document CHEMBL4364248, “Discovery of 1,2,4-oxadiazole-Containing hydroxamic acid derivatives as histone deacetylase inhibitors potential application in cancer therapy” (Eur J Med Chem, 2019).

Molecules are shown by their SMILES. Active and inactive are the calls of the source. No cut-off for these calls is given here.

For assay [1], the system named is Daudi. The assay is described as follows: Antitumour activity against human Daudi cells xenografted in NOD/SCID mouse assessed as reduction in tumour growth at 20 mg/kg, po treated on day 1,3 and 5 per week and measured for every 2 days. The format is functional. As to conditions: read-out: TGI. Summed up: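 Daudi cells (107 in 100 µL serum-free RPMI 1640) were injected s.c. into the right flank of 5–6 week female NOD/SCID mice. At 100–200 mm3, mice were randomized six per group. Dosing was 10 mg/kg i.v. or 20 mg/kg p.o. in 8% HP-β-CD on days 1, 3 and 5 each week. Tumors were measured by caliper every 2 days, with TV = length × width² × 0.5.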
Background: Xenograft models place foreign cells or tissue in a host animal.

For assay [2], the target named is T1, Protein deacetylase HDAC6 (Homo sapiens) (UniProt Q9UBN7).
T1 sequence (whole entry): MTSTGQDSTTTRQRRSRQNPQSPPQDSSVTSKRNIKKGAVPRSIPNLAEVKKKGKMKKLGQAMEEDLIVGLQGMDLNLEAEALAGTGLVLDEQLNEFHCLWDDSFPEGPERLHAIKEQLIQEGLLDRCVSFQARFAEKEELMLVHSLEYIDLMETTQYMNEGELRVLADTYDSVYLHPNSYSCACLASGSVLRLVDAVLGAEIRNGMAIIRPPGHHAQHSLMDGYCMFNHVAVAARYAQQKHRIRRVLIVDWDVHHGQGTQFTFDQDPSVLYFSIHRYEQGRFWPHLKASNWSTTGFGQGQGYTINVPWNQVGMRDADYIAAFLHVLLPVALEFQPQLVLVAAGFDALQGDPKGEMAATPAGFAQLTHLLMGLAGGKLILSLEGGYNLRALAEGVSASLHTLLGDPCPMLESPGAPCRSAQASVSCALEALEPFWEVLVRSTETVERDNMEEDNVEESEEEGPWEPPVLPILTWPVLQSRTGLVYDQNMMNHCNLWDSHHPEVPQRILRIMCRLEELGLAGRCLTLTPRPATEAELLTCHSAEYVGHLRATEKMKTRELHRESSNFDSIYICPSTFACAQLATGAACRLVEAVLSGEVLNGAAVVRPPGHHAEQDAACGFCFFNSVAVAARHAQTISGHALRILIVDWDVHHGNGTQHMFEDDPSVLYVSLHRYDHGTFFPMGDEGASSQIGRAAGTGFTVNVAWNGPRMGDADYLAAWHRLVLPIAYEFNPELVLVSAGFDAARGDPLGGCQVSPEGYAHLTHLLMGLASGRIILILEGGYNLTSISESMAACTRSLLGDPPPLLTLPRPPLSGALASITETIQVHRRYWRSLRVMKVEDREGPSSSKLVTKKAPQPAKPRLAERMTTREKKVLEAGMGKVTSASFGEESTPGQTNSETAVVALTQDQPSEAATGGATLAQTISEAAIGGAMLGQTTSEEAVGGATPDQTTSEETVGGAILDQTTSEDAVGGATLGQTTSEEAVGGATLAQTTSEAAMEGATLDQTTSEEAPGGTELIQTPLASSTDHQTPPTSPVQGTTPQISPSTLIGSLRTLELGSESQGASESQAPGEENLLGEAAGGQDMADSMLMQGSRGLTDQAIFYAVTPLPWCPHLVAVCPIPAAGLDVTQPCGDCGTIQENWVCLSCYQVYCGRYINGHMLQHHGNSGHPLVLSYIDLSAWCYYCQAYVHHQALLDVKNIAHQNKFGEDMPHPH
The assay can be described thus: Inhibition of HDAC6 in human MM1S cells assessed as increase in alpha tubulin acetylation after 6 hrs by Western blot analysis. The format is cell-based. A general note: A western blot detects proteins with antibodies after separation by electrophoresis.

The test system of assay [3] is Daudi. The assay is described as follows: Antitumour activity against human Daudi cells xenografted in NOD/SCID mouse assessed as increase in acetylated H4 expression at 10 mg/kg, iv treated on day 1,3 and 5 per week by immunohistochemical analysis. The assay is classed as functional, organism-based. Summed up: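 Daudi s.c. xenografts in female NOD/SCID mice (5–6 weeks) were randomized six per group at 100–200 mm3. Dosing was 10 mg/kg i.v. or 20 mg/kg p.o. in 8% HP-β-CD on days 1, 3 and 5 weekly. Tumors were collected at study end for immunohistochemistry, with comparison to the control group.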

In the case of `Cc1ccc(CN2CCC(c3noc(CN(C)c4ncc(C(=O)NO)cn4)n3)CC2)cc1`, the inhibition in vivo at 20 mg/kg in assay [1] turned out to be 53.8%. In assay [2], the inhibition result was “Dose-dependent effect”. In addition, in assay [3], the outcome was Active.
